Assay results reported in ChEMBL document CHEMBL1142529.

Key:
[1] = target: T1, Quinolone resistance protein NorA (Staphylococcus aureus) (UniProt P0A0J7); assay: Inhibition of NorA efflux pump in Staphylococcus aureus 1199 assessed as fold reduction of ciprofloxacin MIC at 6.25 ug/ml
T1 sequence (whole entry): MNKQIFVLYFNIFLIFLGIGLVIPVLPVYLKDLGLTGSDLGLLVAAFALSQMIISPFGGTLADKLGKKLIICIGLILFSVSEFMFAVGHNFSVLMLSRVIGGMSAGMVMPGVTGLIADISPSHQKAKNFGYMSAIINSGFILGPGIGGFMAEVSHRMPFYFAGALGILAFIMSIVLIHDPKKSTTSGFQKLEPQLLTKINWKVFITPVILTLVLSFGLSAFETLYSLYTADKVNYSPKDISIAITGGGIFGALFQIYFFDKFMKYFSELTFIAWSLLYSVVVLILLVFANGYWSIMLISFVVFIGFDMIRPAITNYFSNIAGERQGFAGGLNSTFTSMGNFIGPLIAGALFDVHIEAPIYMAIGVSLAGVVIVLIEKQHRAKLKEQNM
Outline: (§1)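 Broth checkerboard synergy in Mueller–Hinton broth with twofold serial dilutions. Each candidate EPI was run at seven concentrations (100–1.56 µg/mL) against ciprofloxacin at 10 concentrations (16–0.03 µg/mL). Incubation was 18 h at 37 °C, and growth was scored visually. The fold drop in ciprofloxacin MIC was read at the stated EPI concentration.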

[2] = target: T1, Quinolone resistance protein NorA (Staphylococcus aureus); assay: Inhibition of NorA efflux pump in Staphylococcus aureus 1199B assessed as fold reduction of ciprofloxacin MIC at 6.25 ug/ml; outline: as §1
[3] = target: T1, Quinolone resistance protein NorA (Staphylococcus aureus); assay: Inhibition of NorA efflux pump in Staphylococcus aureus 1199B assessed as fold reduction of ciprofloxacin MIC at 25 ug/ml; outline: as §1
[4] = target: T1, Quinolone resistance protein NorA (Staphylococcus aureus); assay: Inhibition of NorA efflux pump in Staphylococcus aureus 1199 assessed as fold reduction of ciprofloxacin MIC at 25 ug/ml; outline: as §1
[5] = target: T1, Quinolone resistance protein NorA (Staphylococcus aureus); assay: Inhibition of NorA efflux pump in Staphylococcus aureus 1199 assessed as fold reduction of ciprofloxacin MIC at 12.5 ug/ml; outline: as §1
[6] = target: T1, Quinolone resistance protein NorA (Staphylococcus aureus); assay: Inhibition of NorA efflux pump in Staphylococcus aureus 1199B assessed as fold reduction of ciprofloxacin MIC at 12.5 ug/ml; outline: as §1
[7] = target: T1, Quinolone resistance protein NorA (Staphylococcus aureus); assay: Inhibition of NorA efflux pump in Staphylococcus aureus 1199B assessed as fold reduction of ciprofloxacin MIC at 3.12 ug/ml; outline: as §1
[8] = target: T1, Quinolone resistance protein NorA (Staphylococcus aureus); assay: Inhibition of NorA efflux pump in Staphylococcus aureus 1199 assessed as fold reduction of ciprofloxacin MIC at 3.12 ug/ml; outline: as §1
[9] = target: T1, Quinolone resistance protein NorA (Staphylococcus aureus); assay: Inhibition of NorA efflux pump in Staphylococcus aureus 1199 assessed as fold reduction of ciprofloxacin MIC at >100 ug/ml; outline: as §1
[10] = target: T1, Quinolone resistance protein NorA (Staphylococcus aureus); assay: Inhibition of NorA efflux pump in Staphylococcus aureus 1199B assessed as fold reduction of ciprofloxacin MIC at >100 ug/ml
[11] = target: T1, Quinolone resistance protein NorA (Staphylococcus aureus); assay: Inhibition of NorA efflux pump in Staphylococcus aureus 1199B assessed as fold reduction of ciprofloxacin MIC at 1.5 ug/ml; outline: as §1
[12] = target: T1, Quinolone resistance protein NorA (Staphylococcus aureus); assay: Inhibition of NorA efflux pump in Staphylococcus aureus 1199 assessed as fold reduction of ciprofloxacin MIC at 1.5 ug/ml; outline: as §1
[13] = target: T1, Quinolone resistance protein NorA (Staphylococcus aureus); assay: Inhibition of NorA efflux pump in Staphylococcus aureus 1199B assessed as fold reduction of ciprofloxacin MIC at 100 ug/ml; outline: as §1
[14] = target: T1, Quinolone resistance protein NorA (Staphylococcus aureus); assay: Inhibition of NorA efflux pump in Staphylococcus aureus 1199 assessed as fold reduction of ciprofloxacin MIC at 100 ug/ml; outline: as §1

For `CC(=O)Nc1ccc(NC(=O)/C=C/C=C/c2ccc3c(c2)OCO3)cc1`, the fold change (FC) [1] was 0, the fold change (FC) [2] was 2 and the fold change (FC) [3] was 4. It also gave a fold change (FC) [4] of 2.

`CC(=O)Nc1cccc(NC(=O)/C=C/C=C/c2ccc3c(c2)OCO3)c1` showed a fold change (FC) [1] of 0, a fold change (FC) [2] of 2 and a fold change (FC) [5] of 2. The fold change (FC) [6] was 4.

Compound `CC(C)N(C(=O)/C=C/C=C/c1ccc2c(c1)OCO2)C(C)C` has a fold change (FC) [3] of 2 and a fold change (FC) [4] of 2.

Compound `O=C(/C=C/C=C/c1ccc2c(c1)OCO2)Nc1ccc2ncsc2c1` has a fold change (FC) [7] of 2 and a fold change (FC) [8] of 0.

In the case of `CC(C)NC(=O)/C=C/C=C/c1ccc2c(c1)OCO2`, the fold change (FC) [3] is reported as 2 and the fold change (FC) [4] is reported as 0.

For `O=C(CCCCc1ccc2c(c1)OCO2)Nc1ccc(C(=O)Nc2ccccc2)cc1`, the fold change (FC) [9] was 0 and the fold change (FC) [10] was 0.

Work on `O=C(/C=C/C=C/c1ccc2c(c1)OCO2)Nc1nc2ccccc2s1` yielded a fold change (FC) [1] of 2 and a fold change (FC) [2] of 2.

In the case of `N#CCc1ccccc1NC(=O)/C=C/C=C/c1ccc2c(c1)OCO2`, the fold change (FC) [9] is reported as 0 and the fold change (FC) [10] is reported as 0.

`NC(=O)c1ccc(NC(=O)/C=C/C=C/c2ccc3c(c2)OCO3)cc1` gave a fold change (FC) [3] of 2 and a fold change (FC) [4] of 0.

Work on `CC(C)c1cc2c(c(O)c1O)[C@@]1(C(=O)O)CCCC(C)(C)[C@@H]1CC2` yielded a fold change (FC) [3] of 2 and a fold change (FC) [4] of 2.

`CC(=O)Nc1ccccc1NC(=O)/C=C/C=C/c1ccc2c(c1)OCO2` showed a fold change (FC) [1] of 0, a fold change (FC) [2] of 2 and a fold change (FC) [3] of 4. The fold change (FC) [4] was 2.

Work on `N#Cc1cccc(NC(=O)/C=C/C=C/c2ccc3c(c2)OCO3)c1` yielded a fold change (FC) [1] of 0, a fold change (FC) [2] of 4 and a fold change (FC) [11] of 2. It also gave a fold change (FC) [12] of 0.

`N#CCc1ccc(NC(=O)/C=C/C=C/c2ccc3c(c2)OCO3)cc1` was tested, and the fold change (FC) [3] was 2 and the fold change (FC) [4] was 0.

For `O=C(/C=C/C=C/c1ccc2c(c1)OCO2)N1CCOCC1`, the fold change (FC) [9] was 0 and the fold change (FC) [10] was 0.

`COC(=O)[C@H]1[C@H]2C[C@@H]3c4[nH]c5cc(OC)ccc5c4CCN3C[C@H]2C[C@@H](OC(=O)c2cc(OC)c(OC)c(OC)c2)[C@@H]1OC` gave a fold change (FC) [3] of 4 and a fold change (FC) [4] of 2.

`CCN(CC)C(=O)/C=C/C=C/c1ccc2c(c1)OCO2` was tested, and the fold change (FC) [3] was 2 and the fold change (FC) [4] was 0.

Work on `O=C(/C=C/C=C/c1ccc2c(c1)OCO2)Nc1ccc(C(=O)Nc2ccccc2)cc1` yielded a fold change (FC) [7] of 2, a fold change (FC) [8] of 0 and a fold change (FC) [3] of 4. The fold change (FC) [4] was 0.

`O=C(/C=C/C=C/c1ccc2c(c1)OCO2)Nc1ccc(NC(=O)c2ccccc2)cc1` gave a fold change (FC) [7] of 2 and a fold change (FC) [8] of 0.

Compound `O=C(/C=C/C=C/c1ccc2c(c1)OCO2)Nc1cccc(CO)c1` has a fold change (FC) [3] of 2 and a fold change (FC) [4] of 0.

Compound `COc1ccc(NC(=O)/C=C/C=C/c2ccc3c(c2)OCO3)cc1` has a fold change (FC) [9] of 0 and a fold change (FC) [10] of 0.

Work on `Cc1ccccc1NC(=O)/C=C/C=C/c1ccc2c(c1)OCO2` yielded a fold change (FC) [9] of 0 and a fold change (FC) [10] of 0.

Compound `O=C(/C=C/C=C/c1ccc2c(c1)OCO2)Nc1ccccc1CO` has a fold change (FC) [3] of 2 and a fold change (FC) [4] of 0.

Work on `CC(C)CNC(=O)CCCCc1ccc2c(c1)OCO2` yielded a fold change (FC) [9] of 0 and a fold change (FC) [10] of 0.

`CCCNC(=O)/C=C/C=C/c1ccc2c(c1)OCO2` gave a fold change (FC) [9] of 0 and a fold change (FC) [10] of 0.

`N#Cc1cccc(NC(=O)CCCCc2ccc3c(c2)OCO3)c1` gave a fold change (FC) [9] of 0 and a fold change (FC) [10] of 0.

`CN1CCN(C(=O)/C=C/C=C/c2ccc3c(c2)OCO3)CC1` showed a fold change (FC) [3] of 2 and a fold change (FC) [4] of 0.

`CC[C@@H](CO)NC(=O)/C=C/C=C/c1ccc2c(c1)OCO2` gave a fold change (FC) [3] of 2 and a fold change (FC) [4] of 0.

`O=C(/C=C/C=C/c1ccc2c(c1)OCO2)Nc1ccc2c(c1)OCO2` showed a fold change (FC) [9] of 0 and a fold change (FC) [10] of 0.

With `N#Cc1ccc(NC(=O)/C=C/C=C/c2ccc3c(c2)OCO3)cc1` the fold change (FC) [3] was 2 and the fold change (FC) [4] was 0.

With `O=C(/C=C/C=C/c1ccc2c(c1)OCO2)NCC(O)c1ccccc1` (stereo not given) the fold change (FC) [5] was 0 and the fold change (FC) [6] was 2.

`O=C(/C=C/C=C/c1ccc2c(c1)OCO2)Nc1ccccc1` was tested, and the fold change (FC) [5] was 2 and the fold change (FC) [6] was 2.

With `CC(C)CNC(=O)/C=C/C=C/c1ccc2c(c1)OCO2` the fold change (FC) [3] was 2 and the fold change (FC) [4] was 0.

`O=C(/C=C/C=C/c1ccc2c(c1)OCO2)Nc1ccc(CO)cc1` showed a fold change (FC) [1] of 0 and a fold change (FC) [2] of 2.

`CC[C@H](CO)NC(=O)/C=C/C=C/c1ccc2c(c1)OCO2` was tested, and the fold change (FC) [9] was 0 and the fold change (FC) [10] was 0.

Work on `CCCCNC(=O)/C=C/C=C/c1ccc2c(c1)OCO2` yielded a fold change (FC) [13] of 0 and a fold change (FC) [14] of 0.
